In one data set the test system is PC-12. Briefly: Inhibition of corticosterone-induced rat PC12 cells lesions assessed as protection rate at 1.25 uM after 24 hrs by MTT assay. Type of data set: functional. Set-up: scale not given: the % may be the effect or the level left. The gist of the method:
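Rat PC12 cells injured with corticosterone and co-treated with compound at 1.25 μM, absorbance read 24 h after treatment. Protection rate = (A_d − A_c)/A_c × 100%, where A_c is the mean absorbance of corticosterone-only controls and A_d that of corticosterone plus compound. Six independent experiments, ± SD.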

A short description of data set [1]: Octanol-water partition coefficient, log P of the compound. Format: physicochemical.
A short description of data set [2]: Cytotoxicity against human L02 cells assessed as inhibitory rate at 80 uM after 24 hrs by MTT assay. Type of data set: cell-based. As to conditions: read-out: INH. The gist of the method: (§1)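 Human normal liver L02 cells and human embryonic kidney 293 cells treated with compound at 80 μM for 24 h. Viability of untreated cells taken as 100%; inhibitory rate reported as mean ± SD of three independent experiments.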

The nature of data set [3]: Cytotoxicity against human HEK293 cells assessed as inhibitory rate at 80 uM after 24 hrs by MTT assay. Format: cell-based. To be noted: read-out: INH. The gist of the method: as §1
The subject of a further data set is Mus musculus. Description: Antidepressant activity in C57 mouse assessed as decrease in immobility time at 32 mg/kg, ip on days 2 to 15 by forced swimming test. Format: functional, organism-based. Set-up: dose 32 mg/kg.

This note sets out measurements from ChEMBL document CHEMBL3232775, “Synthesis and evaluation of amide side-chain modified Agomelatine analogues as potential antidepressant-like agents” (Bioorg Med Chem Lett, 2014).

Active and inactive are the calls of the source. No cut-off for these calls is given here.

For `CNCCC(Oc1ccc(C(F)(F)F)cc1)c1ccccc1` (stereo not drawn) [FLUOXETINE], the Activity with PC-12 came to 19.7%.
On to `COc1ccc2cccc(CCNC(=O)N3CCCC3)c2c1`, for which the logP (in general, a log measure of how a compound divides between an organic and an aqueous phase) in data set [1] was -0.52. Also, the cytotoxicity at 24 h, 80 µM in data set [2] was found to be 19.3%; in data set [3], 28.4%. The Activity in the data set on PC-12 stood at 9.8%.
In data set [1], `COc1ccc2cccc(CCNC(=O)/C(Cl)=C(\Cl)C(=O)O)c2c1` registered a lipophilicity (logP) of 1.18. Further, the cytotoxicity at 24 h, 80 µM in data set [2] worked out at 3.8%; in data set [3], 18.6%. Further, in the data set on PC-12, the Activity is given as -8.4%.
On the same counts, the results for `COc1ccc2cccc(CCN3C(=O)C(Cl)=C(Cl)C3=O)c2c1` are 1.99, 3.4%, 17.2% and -12.8%.
Take `COc1ccc2cccc(CCN3C(=O)CC(C)(C)CC3=O)c2c1`: in data set [1], the logP came out at 2.78. The cytotoxicity at 24 h, 80 µM came out at 10.4% in data set [2] and 41.9% in data set [3]. In the data set with PC-12, the Activity is listed as -50.3%.
As for `COc1ccc2cccc(CCNC(=O)CC(C)(C)CC(=O)O)c2c1`, the log partition coefficient (logP) in data set [1] came to 1.75. Moreover, the figures for the cytotoxicity at 24 h, 80 µM in data set [2] and in data set [3] were 5.7% and 34.1%, respectively. In the data set with PC-12, the Activity was determined as 6.3%.
For `COc1ccc2cccc(CCNC(=O)N3CCCCC3)c2c1` the same measures were 2.81, 22.6%, 16.6% and -11.5%.
Compound `COc1ccc2cccc(CCN3C(=O)C(C)=C(C)C3=O)c2c1` gave a logP in data set [1] of 1.53. Also, the outcome in the data set with Mus musculus was Active. Further, the cytotoxicity at 24 h, 80 µM stood at 13.8% in data set [2] and 9.6% in data set [3]. Further, the Activity in the data set with PC-12 is given as 34.2%.
In turn, `COc1ccc2cccc(CCNC(=O)/C=C/C(=O)O)c2c1` yielded a logP in data set [1] of 1.54. The outcome in the data set with Mus musculus was inactive. Also, the figures for the cytotoxicity at 24 h, 80 µM in data set [2] and in data set [3] were 3.4% and 33%, respectively. Besides, the Activity with PC-12 is 23.2%.
For the compound `COc1ccc2cccc(CCN3C(=O)CCC3=O)c2c1`, the logP in data set [1] was determined as 1.87. Also, the cytotoxicity at 24 h, 80 µM in data set [2] is 8.5%; in data set [3], 8.1%. The Activity in the data set on PC-12 is recorded as -16.8%.
In data set [1], `COc1ccc2cccc(CCNC(=O)CC3(CC(=O)O)CCCC3)c2c1` returned a logP of -1.17. Further, the figures for the cytotoxicity at 24 h, 80 µM in data set [2] and in data set [3] were 4.1% and 13.4%, respectively. Also, the Activity in the data set on PC-12 was -17.5%.
Compound `COc1ccc2cccc(CCNC(=O)N3CCN(C)CC3)c2c1` returned a logP in data set [1] of 1.88. The cytotoxicity at 24 h, 80 µM in data set [2] came to 20.1%; in data set [3], 46.6%. In the data set on PC-12, the Activity is 13.6%.
Turning to `COc1ccc2cccc(CCNC(=O)N3CCC(c4ccccc4)CC3)c2c1`, in data set [1], the logP came to 2.05. Moreover, the values for the cytotoxicity at 24 h, 80 µM in data set [2] and in data set [3] were 8.6% and 16.5%, respectively. In the data set with PC-12, the Activity is 2.5%.
On the same counts, the results for `CCN1CCN(C(=O)NCCc2cccc3ccc(OC)cc23)CC1` are 1.35, 3.1%, 3.9% and -7.7%.
The compound `COc1ccc2cccc(CCNC(C)=O)c2c1` [AGOMELATINE] came in with a logP in data set [1] of 1.62. Besides, the cytotoxicity at 24 h, 80 µM in data set [2] came to 20.2%; in data set [3], 26.6%. The Activity in the data set on PC-12 is reported as 26.2%.
On the same counts, the results for `COc1ccc2cccc(CCN3C(=O)c4ccc(Br)cc4C3=O)c2c1` are 2.57, 9.1%, 11.5% and -10.5%.
In turn, `COc1ccc2cccc(CCNC(=O)N(C)CCO)c2c1` came in with a logP in data set [1] of 1.12. The cytotoxicity at 24 h, 80 µM was 5.5% in data set [2] and 7.1% in data set [3]. In addition, the Activity with PC-12 is reported as -19.5%.
Take `COc1ccc2cccc(CCNC(=O)N3CCN(C(=O)OC(C)(C)C)CC3)c2c1`: the logP in data set [1] is 1.06. The cytotoxicity at 24 h, 80 µM in data set [2] amounted to 3%; in data set [3] it was 13.3%. Moreover, in the data set on PC-12, the Activity came out at 6.3%.
For the compound `COc1ccc2cccc(CCNC(=O)/C(C)=C(\C)C(=O)O)c2c1`, the logP in data set [1] amounted to 2.01. Besides, the results for the cytotoxicity at 24 h, 80 µM in data set [2] and in data set [3] were 5.8% and 13.2%, respectively. In addition, the Activity in the data set with PC-12 amounted to 2.8%.
For `COc1ccc2cccc(CCNC(=O)CCC(=O)O)c2c1` the same measures were 1.35, 3.1%, 13.9% and 11%.
Regarding `COc1ccc2cccc(CCNC(=O)N3CCC3)c2c1`, in data set [1], the logP was found to be 1.56. In addition, the cytotoxicity at 24 h, 80 µM is 18.4% in data set [2] and 28.4% in data set [3]. The Activity with PC-12 is 15.7%.
